{
  "source": "ChEMBL document CHEMBL3102806",
  "about": "“1,2,4-Triazole/oxime hybrids as new strategy for nitric oxide donors: Synthesis, anti-inflammatory, ulceroginicity and antiproliferative activities” (Eur J Med Chem, 2014)",
  "type_in_all_cases": "functional",
  "key": {"NCI-H23": {"test_system": "NCI-H23", "assay": "Growth inhibition of human NCI-H23 cells after 48 hrs by sulforhodamine B assay", "conditions": "NCI-H23, 48 h", "in_short": "(§1)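 NCI 60-cell-line panel (nine tumour subpanels), five-dose format: 10-fold dilutions from 10^-4 to 10^-8 M, 48 h continuous exposure, SRB protein stain. Percent growth at each level is derived from time-zero, untreated control and treated absorbances. GI50 is the concentration where [(Ti−Tz)/(C−Tz)]×100 = 50. Values outside the tested range are reported as above or below the limit.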"}, "RPMI-8226": {"test_system": "RPMI-8226", "assay": "Growth inhibition of human RPMI8226 cells after 48 hrs by sulforhodamine B assay", "conditions": "RPMI-8226, 48 h", "in_short": "as §1"}, "MOLT-4": {"test_system": "MOLT-4", "assay": "Growth inhibition of human MOLT4 cells after 48 hrs by sulforhodamine B assay", "conditions": "MOLT-4, 48 h", "in_short": "as §1"}, "[1]": {"conditions": "read-out: LC50 (the source's name)"}},
  "data": [
    {"smiles": "COc1ccc(-c2nnc(SCC(=O)Nc3ccc(/C(C)=N/O)cc3)n2-c2ccccc2)cc1OC", "values": [
      {"measurement": "GI50", "setting": "NCI-H23", "result": 12.9, "unit": "µM"},
      {"measurement": "TGI", "setting": "NCI-H23", "result": "> 100", "unit": "µM"},
      {"measurement": "CC50", "setting": "NCI-H23; [1]", "result": "> 100", "unit": "µM"},
      {"measurement": "GI50", "setting": "RPMI-8226", "result": "> 100", "unit": "µM"},
      {"measurement": "TGI", "setting": "RPMI-8226", "result": "> 100", "unit": "µM"},
      {"measurement": "CC50", "setting": "RPMI-8226; [1]", "result": "> 100", "unit": "µM"},
      {"measurement": "GI50", "setting": "MOLT-4", "result": "> 100", "unit": "µM"},
      {"measurement": "TGI", "setting": "MOLT-4", "result": "> 100", "unit": "µM"},
      {"measurement": "CC50", "setting": "MOLT-4; [1]", "result": "> 100", "unit": "µM"}
    ]}
  ]
}
